# In publication PMC9532722 (Acta Pharmaceutica Sinica. B, 2022):
# “And” between values parts separate entries of the source, which are not always exact repeats. Identical values can stand only once. Like-named read-outs stand apart in the source and are kept apart here.
# Assays:
# [1] = tested on: persistent AF canine model; test: Anti-atrial fibrillatory effect in persistent AF canine model; format: in vivo, beagle dogs
# [2] = tested on: persistent AF canine model; test: Proarrhythmic risk; format: in vivo, beagle dogs; conditions: 3 mg/kg i.v.; for peak increment of STVQT: at 3 h (dronedarone), 9 h (poyendarone), 1 h (amiodarone), n = 4
# [3] = tested on: canine model of paroxysmal AF; conditions: basic pacing cycle length of 200 ms; cited from earlier work
# [4] = Aqueous kinetic solubility; format: physicochemical; conditions: universal aqueous buffer, pH 7.4
# Method in brief: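 Kinetic solubility: test compound from 10 mmol/L DMSO stock diluted into universal aqueous buffer, pH 7.4 (1% DMSO, v/v), then sonicated. Run in 3 filter-plate wells, agitated 24 h at 250 rpm at room temperature and filtered. Filtrate brought to 80:20 buffer/ACN. Solubility estimated from UV absorbance at 300 nm.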
# [5] = Effective permeability by PAMPA; format: physicochemical; conditions: pH 7.4
# CYP2J2 [6] = biological target: T1, CYP2J2 (Homo sapiens, UniProt P51589); test: in vitro; format: in vitro ADME
# T1 sequence (P51589 1-502): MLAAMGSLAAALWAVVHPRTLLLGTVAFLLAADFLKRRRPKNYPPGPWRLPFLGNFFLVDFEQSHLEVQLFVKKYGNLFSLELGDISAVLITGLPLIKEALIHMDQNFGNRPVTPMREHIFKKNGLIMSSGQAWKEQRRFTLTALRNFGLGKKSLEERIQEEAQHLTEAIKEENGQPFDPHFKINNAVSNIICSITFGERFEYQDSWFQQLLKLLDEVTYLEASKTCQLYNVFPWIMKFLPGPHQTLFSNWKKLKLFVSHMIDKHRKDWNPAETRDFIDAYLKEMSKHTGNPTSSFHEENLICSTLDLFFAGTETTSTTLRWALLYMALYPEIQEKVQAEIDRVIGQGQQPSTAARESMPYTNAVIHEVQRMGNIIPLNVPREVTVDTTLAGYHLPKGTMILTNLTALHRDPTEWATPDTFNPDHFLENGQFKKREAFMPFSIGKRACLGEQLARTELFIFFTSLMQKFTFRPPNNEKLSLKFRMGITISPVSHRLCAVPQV
# CYP3A4 [7] = biological target: T2, CYP3A4 (Homo sapiens, UniProt P08684); test: Metabolic stability, substrate depletion, rCYP3A4; format: in vitro ADME
# Method in brief: (§1)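 Substrate depletion. Test compound at 1 μmol/L incubated with NADPH generating system (NADP+, glucose 6-phosphate, glucose-6-phosphate dehydrogenase) and one enzyme source: human liver microsomes 0.5 mg/mL, rCYP3A4 10 pmol/mL or rCYP3A5 10 pmol/mL. Aliquots at set times quenched in ice-cold ACN with internal standard; parent measured by LC–MS/MS. Percent remaining versus time fitted to one-phase decay for CLint.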
# CYP3A5 [8] = biological target: T3, CYP3A5 (Homo sapiens, UniProt P20815); test: Metabolic stability, substrate depletion, rCYP3A5; format: in vitro ADME
# Method in brief: as §1
# [9] = Metabolic stability, substrate depletion, HLM; format: in vitro ADME; conditions: human, human liver microsomes
# Method in brief: as §1
# human NaV1.5 channel = human NaV1.5 channel (Homo sapiens, UniProt Q14524); test: Whole-cell patch clamp, NaV1.5 peak current in transfected HEK293FT cells; format: cell-based
# Method in brief: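 HEK293FT cells grown in DMEM with 10% FBS at 37 °C, 5% CO2. Co-transfected with human NaV1.5 and β1-subunit plasmids; replated on coated coverslips 24 h before recording. Peak INa measured by whole-cell voltage clamp with test compound at 1–10 μmol/L: 5–6 kHz filter, >70% series-resistance compensation, P/4 leak subtraction. IC50 from variable-slope log(inhibitor)–response fit.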
# [10] = biological target: human CaV1.2 α1C cardiac isoform (Homo sapiens, UniProt Q13936); test: Whole-cell patch clamp, CaV1.2 peak current in transfected HEK293FT cells; format: cell-based
# hKV11.1 (hERG) channel = hKV11.1 (hERG) channel (Homo sapiens, UniProt Q12809); test: Whole-cell patch clamp, KV11.1 tail current in transfected HEK293FT cells; format: cell-based
# Method in brief: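 HEK293FT cells grown in DMEM with 10% FBS at 37 °C, 5% CO2. Co-transfected with human KV11.1 and KCNE1 plasmids, then plated on poly-D-lysine coverslips. Test compound applied at 10 nmol/L–1 μmol/L under whole-cell voltage clamp: 1 kHz filter, >70% series-resistance compensation, P/4 leak subtraction. Pulses of 2.5 s from −80 to 20 mV; tail current recorded at −60 mV. IC50 from variable-slope log(inhibitor)–response fit.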
# CYP2J2 [11] = biological target: T1, CYP2J2; test: in vitro; format: biochemical
# CYP3A4 [12] = biological target: T2, CYP3A4; test: Mechanism-based inactivation of CYP3A4, rivaroxaban as probe substrate; format: biochemical
# Method in brief: (§2)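 Two-step inactivation assay. Recombinant CYP3A4 or CYP3A5 (20 pmol/mL) pre-incubated at 37 °C with test compound (0–20 μmol/L) and NADPH system in potassium phosphate buffer. At set times, aliquots diluted 20-fold into rivaroxaban plus NADPH regenerating system and incubated 2 h. ACN quench; rivaroxaban morpholinone product measured by LC–MS/MS. kobs from log % activity versus time; kinact and KI from kobs versus concentration; n = 3, mean ± SEM.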
# CYP3A5 [13] = biological target: T3, CYP3A5; test: Mechanism-based inactivation of CYP3A5, rivaroxaban as probe substrate; format: biochemical
# Method in brief: as §2
# CYP2J2 [14] = biological target: T1, CYP2J2; format: biochemical; conditions: CYP2J2-mediated astemizole O-desmethylation
# CYP2J2 [15] = biological target: T1, CYP2J2; format: biochemical; conditions: co-incubation 2 h with NADPH
# H9c2 cells = test: Concurrent cytotoxicity and ATP depletion; format: cell-based, rat; conditions: 6 h
# hiPSC-CMs = test: BTB variability in hiPSC-CMs; format: cell-based, human; conditions: hiPSC-CM, 1 μmol/L
# Method in brief: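 Cardiomyocytes from hiPSC made by viral-free reprogramming of human foreskin fibroblasts. Exposed to test compound (0–10 μmol/L); MEA field potentials recorded 5 min at baseline and 5 min after dosing. Successive RR intervals plotted as Poincaré plots, giving SD1 (STVRR) and SD2 (LTVRR). One experiment in triplicate, mean ± SEM; groups compared with control by one-way ANOVA and Dunnett's test.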
# [16] = hydrochloride 3 mg/kg i.v., conscious dogs
# T3 sequence (P20815 whole entry): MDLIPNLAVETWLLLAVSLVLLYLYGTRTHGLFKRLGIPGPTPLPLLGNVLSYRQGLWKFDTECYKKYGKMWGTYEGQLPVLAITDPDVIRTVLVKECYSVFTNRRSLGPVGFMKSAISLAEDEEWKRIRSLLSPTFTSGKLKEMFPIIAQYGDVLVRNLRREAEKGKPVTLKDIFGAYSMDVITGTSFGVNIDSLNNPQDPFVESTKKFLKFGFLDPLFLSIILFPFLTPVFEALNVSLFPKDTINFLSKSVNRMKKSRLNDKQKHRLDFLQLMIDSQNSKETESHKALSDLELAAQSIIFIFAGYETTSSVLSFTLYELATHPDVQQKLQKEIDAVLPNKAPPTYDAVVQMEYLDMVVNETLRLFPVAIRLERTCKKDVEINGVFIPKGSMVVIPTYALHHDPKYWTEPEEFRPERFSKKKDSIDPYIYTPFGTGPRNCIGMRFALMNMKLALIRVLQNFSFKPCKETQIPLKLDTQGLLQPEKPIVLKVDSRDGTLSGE
# T2 sequence (P08684 whole entry): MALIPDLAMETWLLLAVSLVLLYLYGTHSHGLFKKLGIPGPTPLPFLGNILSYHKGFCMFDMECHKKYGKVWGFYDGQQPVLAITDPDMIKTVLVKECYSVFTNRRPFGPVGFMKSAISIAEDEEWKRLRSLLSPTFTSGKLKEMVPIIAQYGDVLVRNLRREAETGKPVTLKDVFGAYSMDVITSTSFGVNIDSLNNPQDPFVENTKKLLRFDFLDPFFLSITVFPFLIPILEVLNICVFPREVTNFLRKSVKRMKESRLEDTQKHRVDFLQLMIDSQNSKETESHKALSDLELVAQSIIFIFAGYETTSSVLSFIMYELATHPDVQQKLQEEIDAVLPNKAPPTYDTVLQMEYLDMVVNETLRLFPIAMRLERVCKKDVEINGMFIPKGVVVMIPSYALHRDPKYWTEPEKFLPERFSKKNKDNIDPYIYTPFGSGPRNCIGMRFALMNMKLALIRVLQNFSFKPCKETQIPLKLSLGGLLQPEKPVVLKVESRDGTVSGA
# Sequence of hKV11.1 (hERG) channel (Q12809 whole entry): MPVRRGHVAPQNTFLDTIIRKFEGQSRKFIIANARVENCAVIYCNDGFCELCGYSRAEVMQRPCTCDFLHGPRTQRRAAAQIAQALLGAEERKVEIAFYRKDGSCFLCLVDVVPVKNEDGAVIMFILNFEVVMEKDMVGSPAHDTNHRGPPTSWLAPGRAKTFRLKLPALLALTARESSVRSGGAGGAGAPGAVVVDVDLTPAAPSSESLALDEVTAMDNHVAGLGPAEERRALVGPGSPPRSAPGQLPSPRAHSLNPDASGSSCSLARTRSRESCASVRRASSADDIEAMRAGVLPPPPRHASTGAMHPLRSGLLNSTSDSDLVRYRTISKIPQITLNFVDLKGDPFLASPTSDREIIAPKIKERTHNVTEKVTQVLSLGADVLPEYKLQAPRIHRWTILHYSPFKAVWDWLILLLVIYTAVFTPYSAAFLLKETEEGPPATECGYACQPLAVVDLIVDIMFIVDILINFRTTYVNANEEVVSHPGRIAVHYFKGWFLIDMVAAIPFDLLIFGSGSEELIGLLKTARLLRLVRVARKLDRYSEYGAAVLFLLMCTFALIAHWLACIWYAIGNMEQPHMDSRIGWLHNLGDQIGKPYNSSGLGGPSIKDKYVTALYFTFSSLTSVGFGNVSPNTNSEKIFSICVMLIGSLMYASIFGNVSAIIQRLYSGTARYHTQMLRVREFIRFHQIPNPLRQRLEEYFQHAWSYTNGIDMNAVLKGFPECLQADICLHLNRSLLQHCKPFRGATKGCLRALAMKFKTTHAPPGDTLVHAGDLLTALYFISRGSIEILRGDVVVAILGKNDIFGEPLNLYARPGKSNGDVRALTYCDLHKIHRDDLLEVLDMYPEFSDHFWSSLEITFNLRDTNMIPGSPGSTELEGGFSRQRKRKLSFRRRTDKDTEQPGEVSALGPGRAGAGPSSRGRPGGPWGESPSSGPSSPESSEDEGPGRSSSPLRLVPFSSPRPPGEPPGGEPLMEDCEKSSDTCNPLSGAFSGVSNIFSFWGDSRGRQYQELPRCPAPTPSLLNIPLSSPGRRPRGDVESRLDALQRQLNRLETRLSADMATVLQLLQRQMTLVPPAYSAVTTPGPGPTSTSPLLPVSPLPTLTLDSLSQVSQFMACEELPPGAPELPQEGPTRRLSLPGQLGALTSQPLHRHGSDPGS
# Sequence of human NaV1.5 channel (Q14524 whole entry): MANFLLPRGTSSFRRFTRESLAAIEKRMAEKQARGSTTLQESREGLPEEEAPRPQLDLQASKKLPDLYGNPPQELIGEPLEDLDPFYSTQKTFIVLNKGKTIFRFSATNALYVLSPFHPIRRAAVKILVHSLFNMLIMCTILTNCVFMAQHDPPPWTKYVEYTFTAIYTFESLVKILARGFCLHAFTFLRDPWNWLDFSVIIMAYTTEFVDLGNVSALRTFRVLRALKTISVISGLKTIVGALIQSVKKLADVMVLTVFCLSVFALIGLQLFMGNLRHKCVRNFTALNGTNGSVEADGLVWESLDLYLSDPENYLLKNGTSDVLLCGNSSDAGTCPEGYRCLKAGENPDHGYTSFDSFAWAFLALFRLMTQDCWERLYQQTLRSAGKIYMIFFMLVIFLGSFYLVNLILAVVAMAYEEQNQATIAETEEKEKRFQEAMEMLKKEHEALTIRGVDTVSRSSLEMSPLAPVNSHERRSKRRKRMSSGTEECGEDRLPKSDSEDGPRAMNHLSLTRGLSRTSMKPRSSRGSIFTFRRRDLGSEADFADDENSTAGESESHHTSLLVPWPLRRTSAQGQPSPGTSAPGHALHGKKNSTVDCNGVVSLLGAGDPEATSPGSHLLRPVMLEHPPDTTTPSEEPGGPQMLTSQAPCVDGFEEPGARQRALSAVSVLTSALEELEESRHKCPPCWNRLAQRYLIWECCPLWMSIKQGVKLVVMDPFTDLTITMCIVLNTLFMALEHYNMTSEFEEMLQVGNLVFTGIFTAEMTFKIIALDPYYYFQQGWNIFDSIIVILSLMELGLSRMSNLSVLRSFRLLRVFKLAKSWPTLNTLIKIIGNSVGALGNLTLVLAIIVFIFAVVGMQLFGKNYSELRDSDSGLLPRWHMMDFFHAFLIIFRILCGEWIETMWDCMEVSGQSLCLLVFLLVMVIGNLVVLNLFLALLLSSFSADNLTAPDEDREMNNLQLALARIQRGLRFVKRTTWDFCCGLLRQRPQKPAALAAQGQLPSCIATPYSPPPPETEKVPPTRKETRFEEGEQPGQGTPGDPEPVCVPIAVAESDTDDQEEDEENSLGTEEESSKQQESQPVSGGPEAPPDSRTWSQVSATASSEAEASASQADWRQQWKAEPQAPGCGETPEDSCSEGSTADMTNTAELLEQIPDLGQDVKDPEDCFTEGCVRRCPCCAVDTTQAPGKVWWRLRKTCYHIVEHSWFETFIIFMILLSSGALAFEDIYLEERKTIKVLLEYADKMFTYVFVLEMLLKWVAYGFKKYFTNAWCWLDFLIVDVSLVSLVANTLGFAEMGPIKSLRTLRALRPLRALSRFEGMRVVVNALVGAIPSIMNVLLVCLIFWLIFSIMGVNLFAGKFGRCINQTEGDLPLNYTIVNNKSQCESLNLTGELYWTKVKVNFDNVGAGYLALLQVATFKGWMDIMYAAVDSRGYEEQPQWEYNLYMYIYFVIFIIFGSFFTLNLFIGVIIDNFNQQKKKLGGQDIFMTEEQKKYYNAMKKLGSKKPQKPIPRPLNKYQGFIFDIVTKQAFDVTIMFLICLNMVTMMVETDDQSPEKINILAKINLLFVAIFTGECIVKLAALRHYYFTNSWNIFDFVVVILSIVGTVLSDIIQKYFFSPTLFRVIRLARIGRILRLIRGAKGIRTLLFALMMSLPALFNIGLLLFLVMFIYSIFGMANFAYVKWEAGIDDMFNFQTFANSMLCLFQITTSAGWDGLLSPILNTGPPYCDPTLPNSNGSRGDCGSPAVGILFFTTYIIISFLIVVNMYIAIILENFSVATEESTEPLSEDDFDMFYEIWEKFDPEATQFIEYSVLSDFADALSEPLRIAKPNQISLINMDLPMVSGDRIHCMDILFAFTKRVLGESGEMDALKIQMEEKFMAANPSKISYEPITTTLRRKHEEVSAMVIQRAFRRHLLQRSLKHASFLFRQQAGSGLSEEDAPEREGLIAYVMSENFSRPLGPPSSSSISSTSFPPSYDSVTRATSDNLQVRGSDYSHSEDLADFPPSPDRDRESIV
structure (smiles),measurement,setting,value
CCCCc1oc2ccccc2c1C(=O)c1cc(I)c(OCCN(CC)CC)c(I)c1 [Amiodarone],"spontaneous AF recurrence, time after the termination of AF","[1]; hydrochloride 3 mg/kg i.v., animal #1",5.2 h
same,time of AF termination after the start of administration (individual animals),[1]; [16],7.7 h and 5.9 h
same,peak increment of STVQT,[2],1.05 ± 0.41 ms
same,atrial effective refractory period prolongation,[3],-3 ms
same,inter-atrial conduction time prolongation,[3],+1 ms
CCCCc1oc2ccc(NS(C)(=O)=O)cc2c1C(=O)c1ccc(OCCCN(CCCC)CCCC)cc1 [Dronedarone],solubility at 24 h,[4],3.22 ± 0.34 µg/mL
same,Papp at 16 h,[5],3.46 ×10⁻⁶ cm/s
same,half-life at 1 μmol/L,"CYP2J2 [6]; human, recombinant enzyme",3.95 min
same,"Intrinsic clearance, CLint",CYP2J2 [6]; rCYP2J2,0.88 µL/min/pmol
same,half-life at 1 μmol/L,"CYP3A4 [7]; human, recombinant CYP3A4 (rCYP3A4)",8.05 min
same,"Intrinsic clearance, CLint",CYP3A4 [7]; rCYP3A4,0.86 µL/min/pmol
same,half-life at 1 μmol/L,"CYP3A5 [8]; human, recombinant CYP3A5 (rCYP3A5)",12.2 min
same,"Intrinsic clearance, CLint",CYP3A5 [8]; rCYP3A5,0.57 µL/min/pmol
same,half-life at 1 μmol/L,[9],10.4 min
same,microsomal CLint at 1 μmol/L,[9],13.3 µL/min/mg
same,IC50,human NaV1.5 channel,3.41 µM
same,IC50,[10],1.96 µM
same,IC50,hKV11.1 (hERG) channel,0.16 µM
same,kinact/KI,"CYP2J2 [11]; CYP2J2, rivaroxaban substrate",7.85e-05 M⁻¹ s⁻¹
same,KI,"CYP2J2 [11]; CYP2J2, rivaroxaban substrate, mean ± SEM",8.47 ± 3.96 µM
same,kinact,CYP2J2 [11]; human,0.000667 s⁻¹
same,MBI of CYP2J2-mediated rivaroxaban hydroxylation (in words),CYP2J2 [11]; rivaroxaban as probe substrate,potently inactivated
same,kinact/KI,CYP3A4 [12],8.42e-05 M⁻¹ s⁻¹
same,kinact/KI,CYP3A4 [12]; as printed in text,83.3 M⁻¹ s⁻¹
same,KI,CYP3A4 [12]; mean ± SEM,5.3 ± 2.95 µM
same,kinact/KI,"CYP3A5 [13]; CYP3A5, rivaroxaban substrate",0.000121 M⁻¹ s⁻¹
same,KI,"CYP3A5 [13]; CYP3A5, rivaroxaban substrate, mean ± SEM",4.44 ± 1.76 µM
same,kinact,"CYP3A5 [13]; human, recombinant CYP3A5 (rCYP3A5), probe rivaroxaban",0.000538 s⁻¹
same,kinact/KI,CYP2J2 [14],8300 M⁻¹ s⁻¹
same,inhibition of CYP2J2-mediated AA metabolism to EETs (in words),CYP2J2 [15],inhibits CYP2J2-mediated AA metabolism in a concentration-dependent manner
same,fold higher cytotoxicity than poyendarone,H9c2 cells,22 fold
same,fold more potent decrease of intracellular ATP than poyendarone,H9c2 cells,13 fold
same,"long-term variability (LTVRR), fold compared to poyendarone",hiPSC-CMs,3 fold
same,"short-term variability (STVRR), fold compared to poyendarone",hiPSC-CMs,4 fold
same,animals in which persistent AF was terminated,"[1]; hydrochloride 3 mg/kg i.v. over 30 s, conscious dogs, 21 h observation",2 out of 4
same,time of AF termination after the start of administration (individual animals),[1]; [16],5.2 h and 10.6 h
same,period after administration with increased STVQT,[2],0.5 to 12 h
same,STVQT relative to the critical border for early afterdepolarization,[2]; throughout observation period,intermittently elevated STVQT
same,peak increment of STVQT,[2],3.06 ± 0.80 ms
same,atrial effective refractory period prolongation,[3],+4 ms
same,inter-atrial conduction time prolongation,[3],+13 ms
